# MC4R antagonist: antagonists of human melanocortin 4 receptor (MC4R) | MC4R-expressing cells, MTII-stimulated cAMP, LANCE TR-FRET | actives 0.48% (n = 360,000) | inhibition, % at 6.5 µM;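 active means inhibition above its plate's cutoff, the mean of tested wells on that plate plus 3 SD, cut at about 29% in these data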;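 further: 0% = Melanotan II alone and 100% = Melanotan II plus saturating MCL0020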
#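 Material – human MC4R-expressing U2OS cells · Repeats – no replicates · Detection – TR-FRET with Eu-cAMP and labeled anti-cAMP, 671 nm · Times – compound 30 min, challenge 1 h, detection 1 h · Compound – single nominal compound dose of 6.5 µM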
# GalR3 antag: blocks the human galanin receptor 3; O60755; HEK293 GalR3-CNG cAMP membrane potential fluorescence; galR3 body fused to GalR1 C-terminus; inhibition, % at 3 µM; actives 0.44% (n = 360,000); AID 651719;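 active means inhibition above the screen-wide average plus 3 SD, cut at about 13% in these data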;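 further: forskolin and galanin both at EC90 stimulate the cells; cAMP rise reported by CNG channel membrane potential dye signal; 0% = forskolin plus galanin with DMSO and 100% = forskolin alone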
# Target sequence (O60755 1-299 limits assumed): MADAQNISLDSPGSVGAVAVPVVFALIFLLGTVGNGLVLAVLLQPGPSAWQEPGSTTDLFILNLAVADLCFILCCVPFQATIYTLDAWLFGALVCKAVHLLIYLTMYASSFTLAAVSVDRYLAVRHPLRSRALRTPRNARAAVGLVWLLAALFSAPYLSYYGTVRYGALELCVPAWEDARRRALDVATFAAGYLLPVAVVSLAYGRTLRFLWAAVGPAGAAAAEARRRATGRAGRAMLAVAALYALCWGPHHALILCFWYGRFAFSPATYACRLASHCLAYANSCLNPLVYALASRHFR
# Calb FLC: C. albicans growth modulation with fluconazole. C. albicans CaCi-2 + fluconazole, Alamar Blue growth, 48 h. growth inhibition, % (test concentration not listed). actives 0.57% (n = 300,000);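 active means growth inhibition above about 58% in most replicates, limit read from the data, passing the limit was not always enough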;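 further: all wells also contain fluconazole at 8 µg/ml as a sub-toxic cotreatment; 0% = median of DMSO wells and 100% = median of geldanamycin control wells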
# MC4R ag barr: activates human MC4R beta-arrestin recruitment; activation, % at 8.9 µM; U2OS MC4R beta-arrestin complementation, luminescence; percent of melanotan II response, DMSO zero; actives 0.98% (n = 360,000);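 active means activation above a per-plate cutoff, the mean activation of sample wells on that plate plus 3 SD, cut at about 8% in these data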
# Efflux pump inh: antifungal efflux pump inhibition, Nile Red retention. AID 485275. actives 0.44% (n = 330,000). inhibition, % at 10 µM. S. cerevisiae Candida pump triplex;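 active means plate passing quality check with inhibition over a set limit, or well fluorescence over plate mean plus 4 SD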;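 further: Nile Red retained in pooled yeast measured as flow cytometry median fluorescence; 0% = buffer negative control and 100% = Enniatin B positive control; higher means more Nile Red kept so more efflux inhibition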
# TAG inh: reduces triacylglycerol accumulation in H9c2 cells; actives 0.66% (n = 230,000); Nile Red lipid (TAG) fluorescence; cells loaded with 200 µM oleic acid; AID 651582; inhibition, % at 12.5 µM;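 active means pattern-corrected inhibition of lipid staining of at least 50% with the nuclear-stain viability signal not falling by more than 50%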;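 further: 0% = DMSO wells and 100% = triacsin C control wells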
# Cmpd fluor yeast: counter-screen for efflux pump inhibitors: compound fluorescence; shares compounds with Efflux pump inh; S. cerevisiae AD/pABC3, flow cytometry; fluorescence ratio to DMSO, % at 10 µM; actives 4% (n = 1,700);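 active means fluorescence ratio to DMSO above its plate's cutoff, the plate mean ratio plus 5 SD, cut at about 210% in these data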;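 further: unstained yeast with no Nile Red so the signal is compound autofluorescence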
# CaMdr1 efflux inh: blocks the Candida albicans Mdr1 efflux pump in yeast; actives 1% (n = 1,700); inhibition, % at 10 µM; S. cerevisiae AD/CaMDR1, Nile Red efflux, flow cytometry; shares compounds with Efflux pump inh; in the data active means inhibition above about 26%;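 further: 0% = DMSO vehicle and 100% = reference inhibitor; higher means more Nile Red retained so more efflux inhibition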
# Cdr2 pump inh: Candida Cdr2 efflux pump inhibition; shares compounds with Efflux pump inh; S. cerevisiae AD/CaCDR2, Nile Red retention, flow cytometry; Nile Red retention ratio vs DMSO, % at 10 µM; actives 4% (n = 1,700); in the data active means Nile Red retention ratio vs DMSO above about 190%;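 further: higher ratio means more blocking of Cdr2 efflux of the dye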
# Cdr1 pump inh: inhibitors of Candida albicans Cdr1 efflux pump; shares compounds with Efflux pump inh; S. cerevisiae AD/CaCDR1, Nile Red efflux, flow cytometry; inhibition, % at 10 µM; actives 1% (n = 1,700);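 active means inhibition above the screen-wide mean plus twice its standard deviation, cut at about 32% in these data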
# The depositor's hits bear a star; . = no result given. Most compounds without a hit are left out; they make up all but 2.9% or so of the library.
SMILES,MC4R antagonist,GalR3 antag,Calb FLC,MC4R ag barr,Efflux pump inh,TAG inh,Cmpd fluor yeast,CaMdr1 efflux inh,Cdr2 pump inh,Cdr1 pump inh
COC(=O)c1c(NC(=O)c2ccco2)sc2c1CCN(C(C)=O)C2,2.5,-1.6,3.4,-0.4,1.1*,.,96.6,0.0,106.0,-0.1
CSCc1ccc(C(=O)OCC(=O)NC2CCCC2)o1,-4.1,-1.0,.,-1.0,.,2.9,.,.,.,.
CCOc1ccc(C(=O)Nc2cccc(-c3cc4ccccc4oc3=O)c2)cc1[N+](=O)[O-],-2.7,3.0,3.9,-2.3,1.0*,45.2,107.2,-0.1,100.7,-0.1
COc1ccc(OC)c2sc(N3CCCCC3)nc12,0.2,-0.9,1.9,-2.1,1.1*,-15.8,103.4,-0.3,95.1,0.1
CC1(c2ccccc2)CC(C)(C)n2c(O)c(C3=NC(=S)NC3=O)c3cccc1c32 (configuration not stated),13.8,-7.3,-1.6,0.9,-0.1,-6.3,.,.,.,.
Cc1cc(NC(=O)CCC(=O)N(Cc2ccco2)C(C(=O)NC2CCCC2)c2ccccc2C)no1 (configuration not stated),3.1,-1.6,-3.8,2.4,0.1,21.5,85.4,-0.4,89.9,-0.1
O=[N+]([O-])c1ccc(Oc2cccc3cccnc23)c([N+](=O)[O-])c1,-3.6,-1.5,26.9,-0.5,0.9*,-4.9,122.8,-0.2,122.9,0.1
COc1ccc(-c2nc3cnccn3c2NCc2ccccc2)cc1SC1CCCCC1,8.8,.,24.4,1.0,0.3,-7.0,.,.,.,.
Nc1nnc(SCC(=O)NNC(=O)c2ccc(Cl)cc2)s1,5.4,0.3,.,-0.4,93.4*,-13.9,80.1,0.0,93.2,-0.2
CN(C(=O)COC(=O)Cc1ccc(Br)cc1)c1c(N)n(Cc2ccccc2)c(=O)[nH]c1=O,-7.9,-1.5,.,1.2,.,22.8,.,.,.,.
COc1ccc(CNC(=O)Cn2cnc3c(NCc4ccccc4)ncnc32)cc1,-12.3,-8.0,.,-3.4,0.2,15.7,.,.,.,.
COc1ccc(C(=O)Nc2ccc(OC)c([N+](=O)[O-])c2)cc1Br,-5.7,-5.5,3.1,-1.2,0.0,-0.1,.,.,.,.
Cc1ccc(-c2nnc(Nc3ccc4c(c3)OCO4)c3ccccc23)cc1S(=O)(=O)NCCO,-0.5,-3.6,43.3,-2.1,12.7*,.,105.8,-0.1,107.2,-0.1
COc1ccccc1/C=c1\sc2nc(-c3ccccc3OC)nn2c1=O,4.3,-2.1,.,-2.8,0.3,.,100.0,0.1,106.3,0.1
CN(C)S(=O)(=O)Nc1ccc(NS(=O)(=O)N(C)C)c(S(=O)(=O)c2ccccc2)c1,-1.0,-2.5,-8.6,-0.1,0.7*,6.9,105.8,-0.1,109.4,-0.2
CC(C)C[C@H]1COc2cc(N3CCCC3)ccc2S(=O)(=O)N1,.,-5.4,.,.,.,.,.,.,.,.
COc1ccc2ccccc2c1/C=N/NC(=O)c1cccc(Br)c1,12.6,-3.4,16.4,-0.1,-0.1,-2.5,.,.,.,.
COc1ccc(Nc2nc(N)c(C(=O)c3ccc(F)cc3)s2)cc1,-18.6,-1.7,40.9,-1.6,12.3*,.,97.8,0.0,96.0,0.0
Cc1ccccc1NC(=O)c1ccc(NC(=O)c2ccco2)cc1,15.3,-5.5,-20.9,-0.4,0.0,.,112.7,0.1,98.5,0.0
CCc1ccc(C2C(C(=O)O)c3ccccc3C(=O)N2C)cc1 (configuration not stated),7.7,-9.8,-2.8,-1.6,1.9*,.,104.6,-0.1,99.7,0.0

# Source: PubChem BioAssay
